Source: ChEMBL document CHEMBL2034918, “Synthesis and cytotoxic activity of new acridine-thiazolidine derivatives” (Bioorg Med Chem, 2012)
Calls of active or inactive are those of the source. The calls are words filed in the database; no cut-off is given here.

How the values were obtained:
Nucleic Acid [1] = test: Binding affinity to calf thymus ssDNA in solution assessed as oxidation of exposed bases at 10^-4 M by differential pulse voltametry; assay type: nucleic-acid assay; settings: Bos taurus
In short: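 ssDNA made by dissolving dsDNA (3.0 mg/mL) in 1 M HCl with heating for 1 h. Compound was incorporated into a carbon paste electrode; blank paste contained ethanol only. DPV at pH 4.5 in ssDNA solution (1.0 × 10⁻⁴ M): equilibration 5 s, step 2 mV, pulse amplitude 50 mV, scan rate 5 mV/s.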

HL-60 = test: Antiproliferative activity against human HL60 cells after 72 hrs by MTT assay; assay type: functional, cell-based; settings: HL-60, 72 h
In short: (§1)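 Cancer lines kept in RPMI-1640 with 10% foetal bovine serum, 2 mM glutamine, penicillin/streptomycin, 37 °C, 5% CO₂. Seeded at 0.7 × 10⁵ cells/well (adherent) or 0.3 × 10⁶ cells/mL (suspension). After 24 h, compounds in DMSO added at 0.048–25 µg/mL for 72 h. Medium then replaced with 0.5 mg/mL MTT for 3 h. Formazan dissolved in DMSO, absorbance read at 595 nm.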

V79 [2] = test: Selectivity ratio of IC50 for chinese hamster V79 cells to IC50 for human SF295 cells
Hs-578T = test: Antiproliferative activity against human Hs578T cells after 72 hrs by MTT assay; assay type: functional, cell-based; in short: as §1
[3] = Haemolysis in mouse erythrocytes at 200 ug/mL after 30 mins by spectrophotometry; assay type: ADME, cell-based; settings: erythrocyte, 0.5 h
In short: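 Mouse erythrocytes used as a 2% suspension in 0.85% NaCl with 10 mM CaCl₂. Compounds tested across 1.5–200 µg/mL with 1% Triton X-100 as positive control. Incubated 30 min at room temperature, then centrifuged. Released haemoglobin in the supernatant measured at 540 nm.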

V79 [4] = test: Cytotoxicity against chinese hamster V79 cells after 72 hrs by MTT assay; assay type: cell-based; settings: Cricetulus griseus, V79, 72 h
In short: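 V79 Chinese hamster lung fibroblasts grown in MEM with Earle's salts, 10% foetal bovine serum, 2 mM glutamine, penicillin/streptomycin, 37 °C, 5% CO₂. Seeded at 0.7 × 10⁵ cells/well. Compounds in DMSO added at 0.048–25 µg/mL after 24 h and left 72 h. MTT 0.5 mg/mL for 3 h, formazan in DMSO read at 595 nm. IC50 by nonlinear regression, two experiments in duplicate.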

K562 = test: Antiproliferative activity against human K562 cells after 72 hrs by MTT assay; assay type: functional, cell-based; settings: K562, 72 h; in short: as §1
Nucleic Acid [5] = test: Binding affinity to calf thymus dsDNA in biosensor assessed as oxidation of exposed bases at 10^-4 M by differential pulse voltametry; assay type: nucleic-acid assay; settings: Bos taurus
In short: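 Glassy carbon electrode polished with alumina, then pretreated by five cyclic scans 0 to +1.4 V in acetate buffer pH 4.5. Electrode coated with a dsDNA gel layer, then 20 µL of 10⁻⁴ M ethanolic compound added with drying. DPV in acetate buffer from 0 to 1.4 V: pulse amplitude 50 mV, pulse width 70 ms, step 2 mV, scan rate 5 mV/s, 25 °C. An untreated dsDNA electrode served as blank.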

MX1 = test: Antiproliferative activity against human MX1 cells after 72 hrs by MTT assay; assay type: functional, cell-based; settings: MX1, 72 h; in short: as §1
PC-3 [6] = test: Antiproliferative activity against human PC3 cells after 72 hrs by MTT assay; assay type: functional, cell-based; settings: PC-3, 72 h; in short: as §1
UACC-62 = test: Antiproliferative activity against human UACC62 cells after 72 hrs by MTT assay; assay type: functional, cell-based; settings: UACC-62, 72 h; in short: as §1
SF-295 = test: Antiproliferative activity against human SF295 cells after 72 hrs by MTT assay; assay type: functional, cell-based; settings: SF-295, 72 h; in short: as §1
PBMC = test: Cytotoxicity against human PBMC after 72 hrs by alamar blue assay; assay type: cell-based
In short: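 PBMC isolated from heparinised blood of healthy non-smoking donors by Ficoll-Hypaque density gradient. Cultured in RPMI-1640 with 20% FBS, glutamine, antibiotics and 2% phytohaemagglutinin at 37 °C, 5% CO₂. Plated at 3 × 10⁵ cells/mL; compounds in DMSO added at 0.048–25 µg/mL after 24 h, 72 h exposure. Alamar blue (resazurin) added 24 h before the end; absorbance read at 570 and 595 nm. IC50 by nonlinear regression.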

MDA-MB-435 = test: Antiproliferative activity against human MDA-MB-435 cells after 72 hrs by MTT assay; assay type: functional, cell-based; settings: MDA-MB-435, 72 h; in short: as §1
CCRF-CEM = test: Antiproliferative activity against human CEM cells after 72 hrs by MTT assay; assay type: functional, cell-based; in short: as §1
DU-145 = test: Antiproliferative activity against human DU145 cells after 72 hrs by MTT assay; assay type: functional, cell-based; settings: DU-145, 72 h; in short: as §1
SW-620 = test: Antiproliferative activity against human SW620 cells after 72 hrs by MTT assay; assay type: functional, cell-based; settings: SW-620, 72 h; in short: as §1
HCT-8 = test: Antiproliferative activity against human HCT8 cells after 72 hrs by MTT assay; assay type: functional, cell-based; settings: HCT-8, 72 h; in short: as §1
OVCAR-8 = test: Antiproliferative activity against human OVCAR8 cells after 72 hrs by MTT assay; assay type: functional, cell-based; settings: OVCAR-8, 72 h; in short: as §1
COLO 205 = test: Antiproliferative activity against human COLO205 cells after 72 hrs by MTT assay; assay type: functional, cell-based; settings: COLO 205, 72 h; in short: as §1
HCT-15 = test: Antiproliferative activity against human HCT15 cells after 72 hrs by MTT assay; assay type: functional, cell-based; settings: HCT-15, 72 h; in short: as §1
MDA-MB-231 = test: Antiproliferative activity against human MDA-MB-231 cells after 72 hrs by MTT assay; assay type: functional, cell-based; settings: MDA-MB-231, 72 h; in short: as §1
PC-3 [7] = test: Cytotoxicity against human PC3 cells after 24 hrs by MTT assay; assay type: functional, cell-based; settings: PC-3, 24 h
LNCaP = test: Cytotoxicity against human LNCAP cells after 24 hrs by MTT assay; assay type: functional, cell-based

Row | Activity (Nucleic Acid [1]) | IC50 (HL-60) | IC50 (K562) | Activity (Nucleic Acid [5]) | IC50 (PC-3 [6]) | IC50 (MDA-MB-435) | IC50 (CCRF-CEM) | IC50 (DU-145) | IC50 (SW-620) | IC50 (HCT-8) | IC50 (OVCAR-8) | IC50 (COLO 205) | IC50 (HCT-15) | SMILES | Ratio IC50 (V79 [2]) | Activity [3] | IC50 (V79 [4]) | IC50 (UACC-62) | IC50 (SF-295) | IC50 (PBMC) | also measured
1 | Active | > 60.9 µM | > 60.9 µM | Active | 17.7 µM | 15.6 µM | > 60.9 µM | > 60.9 µM | 26.8 µM | 7.4 µM | 19.7 µM | 46.4 µM | 29.2 µM | Cc1ccc(CN2C(=O)S/C(=C\c3c4ccccc4nc4ccccc34)C2=O)cc1 | 3.7 | Non-toxic | 28.5 µM | 21.1 µM | 7.8 µM | > 60.9 µM | IC50 (Hs-578T): > 60.9 µM; IC50 (MX1): > 60.9 µM; IC50 (MDA-MB-231): > 60.9 µM
2 | Active | 4.07 µM | – | Active | – | – | – | – | – | – | 23.3 µM | – | – | CCOC(=O)/C(C#N)=C/c1c2ccccc2nc2ccccc12 | – | Non-toxic | – | – | 54.7 µM | – | –
3 | – | 0.08 µM | – | – | 3.3 µM | – | – | 0.3 µM | 0.3 µM | 0.3 µM | 1.4 µM | 1.1 µM | 0.3 µM | COc1cc(NS(C)(=O)=O)ccc1Nc1c2ccccc2nc2ccccc12 [AMSACRINE] | – | – | 5.8 µM | – | 0.5 µM | 21.7 µM | –

Further lines, the molecule ahead of its results:

Row | SMILES | Activity (Nucleic Acid [1]) | IC50 (HL-60) | IC50 (K562) | Activity (Nucleic Acid [5]) | IC50 (PC-3 [6]) | IC50 (MDA-MB-435) | IC50 (CCRF-CEM) | IC50 (DU-145) | IC50 (SW-620) | IC50 (HCT-8) | IC50 (OVCAR-8) | IC50 (COLO 205) | IC50 (HCT-15) | Ratio IC50 (V79 [2]) | Activity [3] | IC50 (V79 [4]) | IC50 (UACC-62) | IC50 (SF-295) | IC50 (PBMC) | also measured
4 | Cc1c(C)c2c(c(C)c1O)CCC(C)(COc1ccc(CC3SC(=O)NC3=O)cc1)O2 (stereo unspecified) [TROGLITAZONE] | – | – | – | – | – | – | – | – | – | – | – | – | – | – | – | – | – | – | – | IC50 (PC-3 [7]): 30 µM; IC50 (LNCaP): 22 µM
5 | O=C1SC(=Cc2c3ccccc3nc3ccccc23)C(=O)N1Cc1ccc(F)cc1 (mixture of isomers) | Active | > 60.3 µM | > 60.3 µM | Active | 27.1 µM | 14.1 µM | > 60.3 µM | – | 31.3 µM | 5.6 µM | 9.3 µM | 23 µM | 58 µM | 5.9 | Non-toxic | 32.7 µM | 9.5 µM | 5.6 µM | > 60.3 µM | –
6 | O=C1S/C(=C\c2c3ccccc3nc3ccccc23)C(=O)N1Cc1ccc(Cl)cc1 | Active | > 58 µM | > 58 µM | Active | 13 µM | 22.2 µM | > 58 µM | 9.5 µM | 20.1 µM | 8.3 µM | 5.7 µM | 6.3 µM | 21.5 µM | 3.1 | Non-toxic | 17.9 µM | 29 µM | 5.8 µM | > 58 µM | IC50 (Hs-578T): > 58 µM; IC50 (MX1): > 58 µM; IC50 (MDA-MB-231): > 58 µM
7 | O=C1SC(=Cc2c3ccccc3nc3ccccc23)C(=O)N1Cc1ccc(Br)cc1 (mixture of isomers) | Active | > 52.6 µM | > 52.6 µM | Active | 8.6 µM | 25.9 µM | > 52.6 µM | – | 35.5 µM | 11.2 µM | 37.2 µM | > 52.6 µM | 19.8 µM | 3.1 | Non-toxic | 22.6 µM | 50.7 µM | 7.2 µM | > 52.6 µM | –
8 | Cc1c(C)c2c(c(C)c1O)CCC(C)(COc1ccc(/C=C3/SC(=O)NC3=O)cc1)O2 (stereo unspecified) | – | – | – | – | – | – | – | – | – | – | – | – | – | – | – | – | – | – | – | IC50 (PC-3 [7]): 20 µM; IC50 (LNCaP): 14 µM
